Measured values taken from ChEMBL document CHEMBL1795243, “New microtubule polymerization inhibitors comprising a nitrooxymethylphenyl group” (Bioorg Med Chem, 2011).
Active and inactive are the calls of the source. The rule behind the calls is not given here.

Columns and labels:
MCF7 = experiment: Antiproliferative activity against human MCF7 cells after 72 hrs by cell counting kit analysis; type: functional, cell-based; details: MCF7, 72 h
How it was run: (§1)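 Cells grown with compound for 72 h, then growth quantified by WST-1 Cell Counting Kit. Final concentrations 1, 10, 25, 50, 100 and 200 μM. All media had 10% FBS, 37 °C, 5% CO2. Read-out IC50.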

SK-BR-3 = experiment: Antiproliferative activity against human SK-BR-3 cells after 72 hrs by cell counting kit analysis; type: functional, cell-based; details: SK-BR-3, 72 h; how it was run: as §1
SW480 = experiment: Antiproliferative activity against human SW480 cells after 72 hrs by cell counting kit analysis; type: functional, cell-based; details: SW480, 72 h; how it was run: as §1
SW-620 = experiment: Antiproliferative activity against human SW620 cells after 72 hrs by cell counting kit analysis; type: functional, cell-based; details: SW-620, 72 h; how it was run: as §1
HCT-116 [1] = experiment: Antiproliferative activity against human HCT116 cells after 72 hrs by cell counting kit analysis; type: functional, cell-based; details: HCT-116, 72 h; how it was run: as §1
MDA-MB-231 = experiment: Antiproliferative activity against human MDA-MB-231 cells after 72 hrs by cell counting kit analysis; type: functional, cell-based; details: MDA-MB-231, 72 h; how it was run: as §1
Tubulin (Homo sapiens) [2] = target: T1, Tubulin (Homo sapiens) (UniProt P68371+Q9H4B7+P0DPH7+P68366+Q13509+Q71U36+P04350+Q3ZCM7+P07437+P68363+Q9BQE3+Q6PEY2+Q13885+Q9BVA1+Q9BUF5); experiment: Inhibition of alpha-tubulin polymerization in human HT1080 cells assessed as disruption of microtubule structures at 10 uM after 4 hrs using Hoechst staining by fluorescence microscopic analysis; type: cell-based; details: HT-1080
Mus musculus = experiment: Toxicity in human HCT116 cells xenografted nude mouse assessed change in body weight at 50 to 80 mg/kg, ip administered at days 0, 2, 4, 7, 9, 11, 14 and 16 measured on day 21; type: organism-based, HCT-116; design: dose 50-80 mg/kg, route intraperitoneal; details: in vivo
HCT-116 [3] = experiment: Cell cycle arrest in human HCT116 cells assessed as increase of phosphorylated histone H3 at Ser10 level at 20 to 40 uM after 24 hrs by Western blotting; type: functional, cell-based
How it was run: (§2)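 HCT116 (1.0×10^6/dish) serum-starved 24 h, then treated 24 h in serum-free medium (0.4% DMSO control). Lysed 1 h at 0 °C in modified lysis buffer (pH 8.0, 1% NP-40). 7.5 µg protein run on SDS-PAGE and PVDF blot, probed for phospho-histone H3 Ser10 and total H3, ECL detection. Five independent experiments.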

HCT-116 [4] = experiment: Cell cycle arrest in human HCT116 cells assessed as accumulation at S phase at 20 uM after 24 hrs by FACS analysis (reference value: 8.5 %); type: functional
HCT-116 [5] = experiment: Antitumor activity against human HCT116 cells xenografted in nude mouse assessed as inhibition of tumor growth at 80 mg/kg, ip administered at days 0, 2, 4, 7, 9, 11, 14 and 16 measured on day 21 relative to control; type: functional; details: route intraperitoneal
HCT-116 [6] = experiment: Cell cycle arrest in human HCT116 cells assessed as accumulation at G2/M phase at 20 uM after 24 hrs by FACS analysis (reference value: 10.9 %); type: functional
Tubulin (Sus scrofa) = Tubulin (Sus scrofa) (UniProt P02554+P02550); experiment: Inhibition of purified porcine brain tubulin polymerization at 20 uM after 100 mins by fluorescence assay
How it was run: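 Porcine brain tubulin 2.0 mg/mL in General Tubulin Buffer with Tubulin Glycerol Buffer, GTP and DAPI. Added to compound prewarmed at 37 °C (final 2.0% DMSO, which is also the vehicle control). DAPI fluorescence (ex 340, em 460 nm) read kinetically over 100 min. Four independent experiments.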

HCT-116 [7] = experiment: Cell cycle arrest in human HCT116 cells assessed as increase of phosphorylated histone H3 at Ser10 level at 20 uM after 24 hrs using propidium iodide staining by flow cytometry (reference value: 1.4 %); type: functional
HCT-116 [8] = experiment: Induction of apoptosis in human HCT116 cells at 20 uM after 24 hrs using FITC-TUNEL staining by flow cytometry; type: functional
How it was run: (§3)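 HCT116 at 1.0×10^6 per 60 mm dish, treated 24 or 48 h (0.4% DMSO control). Floating plus adherent cells assayed with DeadEnd Fluorometric TUNEL System, and FITC-TUNEL-positive percentage read by flow cytometry. Five independent experiments.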

[9] = Antiproliferative activity against human CCD-1059SK cells at 200 uM after 72 hrs by cell counting kit analysis; type: cell-based; how it was run: as §1
HCT-116 [10] = experiment: Induction of apoptosis in human HCT116 cells at 20 uM after 48 hrs using FITC-TUNEL staining by flow cytometry (reference value: 7.3 %); type: functional; how it was run: as §3
HCT-116 [11] = experiment: Cell cycle arrest in human HCT116 cells assessed as accumulation at G0/G1 phase at 20 uM after 24 hrs by FACS analysis (reference value: 76.5 %); type: functional
HCT-116 [12] = experiment: Cell cycle arrest in human HCT116 cells assessed as accumulation at sub-G1 phase at 20 uM after 24 hrs by FACS analysis (reference value: 6.2 %); type: functional
Tubulin (Homo sapiens) [13] = target: T1, Tubulin (Homo sapiens); experiment: Inhibition of alpha-tubulin polymerization in human HT1080 cells assessed as disruption of microtubule structures at 100 nM after 4 hrs using Hoechst staining by fluorescence microscopic analysis; type: cell-based; details: HT-1080
HCT-116 [14] = experiment: Cell cycle arrest in human HCT116 cells assessed as accumulation at sub-G1 phase at 150 nM after 24 hrs by FACS analysis (reference value: 6.2 %); type: functional
HCT-116 [15] = experiment: Induction of apoptosis in human HCT116 cells at 150 nM after 24 hrs using FITC-TUNEL staining by flow cytometry; type: functional; how it was run: as §3
HCT-116 [16] = experiment: Cell cycle arrest in human HCT116 cells assessed as increase of phosphorylated histone H3 at Ser10 level at 150 nM after 24 hrs by Western blotting; type: functional, cell-based; how it was run: as §2
HCT-116 [17] = experiment: Cell cycle arrest in human HCT116 cells assessed as increase of phosphorylated histone H3 at Ser10 level at 150 nM after 24 hrs using propidium iodide staining by flow cytometry (reference value: 1.4 %); type: functional
HCT-116 [18] = experiment: Cell cycle arrest in human HCT116 cells assessed as accumulation at S phase at 150 nM after 24 hrs by FACS analysis (reference value: 8.5 %); type: functional
HCT-116 [19] = experiment: Induction of apoptosis in human HCT116 cells at 150 nM after 48 hrs using FITC-TUNEL staining by flow cytometry (reference value: 7.3 %); type: functional; how it was run: as §3
HCT-116 [20] = experiment: Cell cycle arrest in human HCT116 cells assessed as accumulation at G2/M phase at 150 nM after 24 hrs by FACS analysis (reference value: 10.9 %); type: functional
HCT-116 [21] = experiment: Cell cycle arrest in human HCT116 cells assessed as accumulation at G0/G1 phase at 150 nM after 24 hrs by FACS analysis (reference value: 76.5 %); type: functional

Tubulin (Sus scrofa), sequence (P02550 whole entry, looked up): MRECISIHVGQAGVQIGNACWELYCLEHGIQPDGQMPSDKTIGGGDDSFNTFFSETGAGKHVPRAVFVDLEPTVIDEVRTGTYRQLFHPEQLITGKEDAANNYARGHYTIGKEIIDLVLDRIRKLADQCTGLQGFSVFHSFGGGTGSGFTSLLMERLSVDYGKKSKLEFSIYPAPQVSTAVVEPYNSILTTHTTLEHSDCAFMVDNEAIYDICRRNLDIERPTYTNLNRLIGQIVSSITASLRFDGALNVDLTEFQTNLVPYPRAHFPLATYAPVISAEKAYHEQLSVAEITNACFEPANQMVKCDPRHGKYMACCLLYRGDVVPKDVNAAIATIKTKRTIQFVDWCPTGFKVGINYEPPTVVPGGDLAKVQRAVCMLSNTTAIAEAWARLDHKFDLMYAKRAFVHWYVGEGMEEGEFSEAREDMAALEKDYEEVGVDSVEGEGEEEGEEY
Tubulin (Sus scrofa), sequence (P02554 whole entry, looked up): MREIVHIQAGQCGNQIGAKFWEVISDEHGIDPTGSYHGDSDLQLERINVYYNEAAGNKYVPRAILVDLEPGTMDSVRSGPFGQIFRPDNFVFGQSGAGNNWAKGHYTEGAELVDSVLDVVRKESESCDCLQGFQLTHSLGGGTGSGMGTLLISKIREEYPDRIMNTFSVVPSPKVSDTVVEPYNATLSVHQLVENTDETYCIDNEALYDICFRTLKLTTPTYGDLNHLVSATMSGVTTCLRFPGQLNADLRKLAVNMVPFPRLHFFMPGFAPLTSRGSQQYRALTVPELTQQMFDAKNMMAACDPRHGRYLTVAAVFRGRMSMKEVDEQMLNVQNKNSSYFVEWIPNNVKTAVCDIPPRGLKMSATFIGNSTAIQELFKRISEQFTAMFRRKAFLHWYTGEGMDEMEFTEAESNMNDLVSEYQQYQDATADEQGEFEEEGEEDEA

IC50 (MCF7)	IC50 (SK-BR-3)	IC50 (SW480)	IC50 (SW-620)	IC50 (HCT-116 [1])	IC50 (MDA-MB-231)	Structure (SMILES)	other results
> 100 µM	50.1 µM	80.7 µM	16.9 µM	17.9 µM	47.7 µM	O=C(Oc1ccccc1)c1ccc(CO[N+](=O)[O-])cc1	
> 100 µM	> 100 µM	> 100 µM	> 100 µM	> 100 µM	> 100 µM	O=C(Nc1ccccc1NC(=O)c1ccc(CO[N+](=O)[O-])cc1)c1ccc(CO[N+](=O)[O-])cc1	
> 100 µM	0.7 µM	0.8 µM	0.8 µM	0.6 µM	0.8 µM	O=C(Nc1ccccc1)c1ccc(CO[N+](=O)[O-])cc1	inhibition (Tubulin (Homo sapiens) [2]): Active; Activity (Mus musculus): Non-toxic; Activity (HCT-116 [3]): Active; Activity (HCT-116 [4]): 7.4%; T/C (HCT-116 [5]): 55%; Activity (HCT-116 [6]): 51.8%; inhibition (Tubulin (Sus scrofa)): Active; Activity (HCT-116 [7]): 46.2%; Activity (HCT-116 [8]): 4%; Activity [9]: Non-toxic; Activity (HCT-116 [10]): 24.2%; Activity (HCT-116 [11]): 30.4%; Activity (HCT-116 [12]): 10.4%
> 100 µM	> 100 µM	> 100 µM	> 100 µM	> 100 µM	> 100 µM	CCc1ccc(C(=O)Nc2ccccc2)cc1	
						CC[C@]1(O)C[C@H]2CN(CCc3c([nH]c4ccccc34)[C@@](C(=O)OC)(c3cc4c(cc3OC)N(C=O)[C@H]3[C@@](O)(C(=O)OC)[C@H](OC(C)=O)[C@]5(CC)C=CCN6CC[C@]43[C@@H]65)C2)C1 [VINCRISTINE]	inhibition (Tubulin (Homo sapiens) [13]): Active; Activity (HCT-116 [14]): 23%; Activity (HCT-116 [15]): 4%; Activity (HCT-116 [16]): Active; Activity (HCT-116 [17]): 25.3%; Activity (HCT-116 [18]): 12.5%; Activity (HCT-116 [19]): 31.6%; Activity (HCT-116 [20]): 28.6%; Activity (HCT-116 [21]): 35.9%
> 100 µM	0.7 µM	3.8 µM	0.8 µM	0.7 µM	1.4 µM	O=C(Nc1ccccc1OC(=O)c1ccc(CO[N+](=O)[O-])cc1)c1ccc(CO[N+](=O)[O-])cc1	inhibition (Tubulin (Homo sapiens) [2]): Active; Activity (HCT-116 [3]): Active; Activity (HCT-116 [4]): 7.3%; Activity (HCT-116 [6]): 29.3%; inhibition (Tubulin (Sus scrofa)): Active; Activity (HCT-116 [7]): 26.4%; Activity (HCT-116 [8]): 4%; Activity [9]: Non-toxic; Activity (HCT-116 [10]): 36.4%; Activity (HCT-116 [11]): 52.4%; Activity (HCT-116 [12]): 11%
> 100 µM	18.5 µM	22.2 µM	25.8 µM	47.6 µM	30 µM	O=C(Nc1ccccc1OC(=O)c1cccc(CO[N+](=O)[O-])c1)c1cccc(CO[N+](=O)[O-])c1	
> 100 µM	6.3 µM	8.4 µM	7.6 µM	6.2 µM	6.7 µM	O=C(Nc1cccc(OC(=O)c2ccc(CO[N+](=O)[O-])cc2)c1)c1ccc(CO[N+](=O)[O-])cc1	
